ChEMBL document CHEMBL4049430, “Indazole-6-phenylcyclopropylcarboxylic Acids as Selective GPR120 Agonists with in Vivo Efficacy” (J Med Chem, 2017)
Active and inactive are the calls of the source. The rule behind the calls is not given here.

What was measured:
[1] = target: T1, Free fatty acid receptor 4 (Homo sapiens, UniProt Q5NUL3); assay: Agonist activity at human GPR120 expressed in CHO-FlpIn cells after 15 mins by DMR assay; type: cell-based
T1 sequence (Q5NUL3 whole entry): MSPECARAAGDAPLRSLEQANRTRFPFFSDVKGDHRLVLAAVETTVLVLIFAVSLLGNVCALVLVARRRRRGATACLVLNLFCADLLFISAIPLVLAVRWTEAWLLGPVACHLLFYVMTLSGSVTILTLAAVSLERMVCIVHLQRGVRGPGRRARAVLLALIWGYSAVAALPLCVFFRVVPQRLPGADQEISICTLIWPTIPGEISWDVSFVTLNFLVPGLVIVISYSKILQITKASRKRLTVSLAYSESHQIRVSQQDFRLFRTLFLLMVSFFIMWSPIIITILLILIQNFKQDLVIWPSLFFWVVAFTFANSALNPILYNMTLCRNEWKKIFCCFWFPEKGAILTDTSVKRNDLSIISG
How it was run: (§1)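 Cryopreserved CHO FlpIn cells stably expressing human or mouse GPR120 were seeded 48 h before assay, serum-starved for 24 h, then held 2 h in HBSS/20 mM HEPES/0.01% BSA (pH 7.4) with 0.5% DMSO. DMR was read over a 10 min baseline and for 15 min after addition. Runs were in duplicate, 10 points, 16 μM to 0.8 nM final, as % of maximal control agonist.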

[2] = target: T2, Free fatty acid receptor 4 (Homo sapiens) (UniProt Q5NUL3); assay: Agonist activity at human GPR120 expressed in CHO-FlpIn cells after 15 mins by DMR assay relative to control; type: cell-based; how it was run: as §1
T2 sequence (whole entry): T1 sequence (Q5NUL3 whole entry)

[3] = target: Free fatty acid receptor 1 (Mus musculus, UniProt Q76JU9); assay: Agonist activity at mouse GPR40 expressed in HEK293 cells assessed as increase in intracellular calcium level after 5 mins by FLUO-4-AM dye-based FLIPR assay; type: functional, cell-based
Chain of Free fatty acid receptor 1 (Q76JU9 whole entry): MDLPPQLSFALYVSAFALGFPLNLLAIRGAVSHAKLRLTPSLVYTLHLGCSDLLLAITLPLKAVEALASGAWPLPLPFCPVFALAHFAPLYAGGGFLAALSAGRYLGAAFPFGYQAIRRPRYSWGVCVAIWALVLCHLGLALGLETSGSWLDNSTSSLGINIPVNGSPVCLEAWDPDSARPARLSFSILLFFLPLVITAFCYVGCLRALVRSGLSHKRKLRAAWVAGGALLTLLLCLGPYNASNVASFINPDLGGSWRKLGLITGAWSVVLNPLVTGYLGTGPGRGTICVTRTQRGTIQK
How it was run: (§2)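 HEK293s cells stably expressing mouse GPR40 were seeded 24 h before assay and loaded for 1 h with calcium 3/Fluo-4 AM in HBSS, 20 mM HEPES, 0.01% BSA, 2.5 mM probenecid, pH 7.4. FLIPR Tetra took 10 baseline reads, then read for 5 min after addition. Runs were in duplicate, 9 points, 100 μM to 7 nM final, as % of maximal eladic acid control.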

[4] = target: Free fatty acid receptor 1 (Mus musculus) (UniProt Q76JU9); assay: Agonist activity at mouse GPR40 expressed in HEK293 cells assessed as increase in intracellular calcium level after 5 mins by FLUO-4-AM dye-based FLIPR assay relative to control; type: functional, cell-based; how it was run: as §2
Chain of Free fatty acid receptor 1 (Mus musculus) (Q76JU9 whole entry): as above

[5] = Octanol-buffer partition coefficient, log D of the compound at pH 7.4 after 30 mins by LC-UV based shake-flask method
[6] = target: T3, Free fatty acid receptor 4 (Mus musculus, UniProt Q7TMA4); assay: Agonist activity at mouse GPR120 expressed in CHO-FlpIn cells after 15 mins by DMR assay; type: cell-based; how it was run: as §1
T3 sequence (Q7TMA4 whole entry): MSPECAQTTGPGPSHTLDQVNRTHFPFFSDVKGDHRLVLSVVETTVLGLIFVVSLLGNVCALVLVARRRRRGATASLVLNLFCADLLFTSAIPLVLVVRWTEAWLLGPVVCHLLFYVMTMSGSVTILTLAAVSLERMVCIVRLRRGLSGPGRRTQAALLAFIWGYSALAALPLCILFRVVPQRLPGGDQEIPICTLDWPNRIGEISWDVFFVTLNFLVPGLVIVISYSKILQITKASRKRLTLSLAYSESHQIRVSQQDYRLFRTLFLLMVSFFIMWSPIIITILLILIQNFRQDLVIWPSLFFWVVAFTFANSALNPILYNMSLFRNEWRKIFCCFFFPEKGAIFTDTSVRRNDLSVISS

[7] = target: T4, Free fatty acid receptor 4 (Mus musculus) (UniProt Q7TMA4); assay: Agonist activity at mouse GPR120 expressed in CHO-FlpIn cells after 15 mins by DMR assay relative to control; type: cell-based; how it was run: as §1
T4 sequence (whole entry): T3 sequence (Q7TMA4 whole entry)

[8] = Protein binding in mouse plasma assessed as unbound fraction after 24 hrs by equilibrium dialysis; type: ADME, cell-free
[9] = Clearance in mouse at 2.5 mg/kg, iv after 24 hrs; type: ADME, organism-based; details: in vivo
[10] = Volume of distribution at steady state in mouse at 2.5 mg/kg, iv after 24 hrs; type: ADME, organism-based; details: in vivo, read-out: Vdss
[11] = Cmax in mouse at 5 mg/kg administered through oral gavage after 24 hrs; type: ADME, organism-based; design: dose 5 mg/kg, route oral; details: in vivo
[12] = (§3) Oral bioavailability in mouse at 5 mg/kg after 24 hrs; type: ADME, organism-based; details: in vivo
[13] = Ratio of drug level in mouse brain to blood at 5 mg/kg administered through oral gavage after 2 hrs; type: ADME, organism-based
[14] = Ratio of unbound drug level in mouse brain to blood at 5 mg/kg administered through oral gavage after 2 hrs
[15] = tested on: Mus musculus; assay: Antidiabetic activity in GPR120 knockout mouse assessed as reduction in glucose excursion at 100 mg/kg administered through oral gavage 30 mins prior to glucose challenge measured after 90 mins by OGTT; type: functional, organism-based
How it was run: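 OGTT used in-house C57BL/6J mice aged 10–11 weeks. GPR120 knockout and wild-type controls were bred in house, back-crossed onto C57BL/6J, and used at 9–10 weeks. Compound was given as a suspension: a concentrated stock was made at rt the day before and diluted on study day to the dosing concentrations.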

[16] = Ratio of unbound drug level in wild-type mouse brain to blood at 100 mg/kg administered through oral gavage 30 mins prior to glucose challenge measured after 90 mins; details: brain
[17] = tested on: Mus musculus; assay: Toxicity in mouse at 150 mg/kg, po after 2 hrs; type: organism-based; details: in vivo
[18] = Drug uptake in mouse blood at 150 mg/kg, po after 2 hrs; type: ADME, organism-based; details: read-out: Drug uptake
[19] = tested on: Mus musculus; assay: Toxicity in mouse at 300 mg/kg, po after 1 hr; type: organism-based; details: in vivo
[20] = Drug uptake in mouse blood at 300 mg/kg, po after 1 hr; type: ADME, organism-based; details: read-out: Drug uptake
[21] = Drug uptake in mouse brain at 300 mg/kg, po after 1 hr; type: ADME, organism-based; details: read-out: Drug uptake
[22] = Apparent permeability across apical to basolateral side in human Caco2 cells; details: Caco-2
[23] = tested on: MDR1; assay: Efflux ratio of permeability in MDCK2-MDR1 cells at 10 uM; details: dog, MDCK-MDR1
[24] = target: 3',5'-cyclic-AMP phosphodiesterase 4D (Homo sapiens, UniProt Q08499); assay: Inhibition of phosphodiesterase 4D (unknown origin)
Chain of 3',5'-cyclic-AMP phosphodiesterase 4D (Q08499 whole entry): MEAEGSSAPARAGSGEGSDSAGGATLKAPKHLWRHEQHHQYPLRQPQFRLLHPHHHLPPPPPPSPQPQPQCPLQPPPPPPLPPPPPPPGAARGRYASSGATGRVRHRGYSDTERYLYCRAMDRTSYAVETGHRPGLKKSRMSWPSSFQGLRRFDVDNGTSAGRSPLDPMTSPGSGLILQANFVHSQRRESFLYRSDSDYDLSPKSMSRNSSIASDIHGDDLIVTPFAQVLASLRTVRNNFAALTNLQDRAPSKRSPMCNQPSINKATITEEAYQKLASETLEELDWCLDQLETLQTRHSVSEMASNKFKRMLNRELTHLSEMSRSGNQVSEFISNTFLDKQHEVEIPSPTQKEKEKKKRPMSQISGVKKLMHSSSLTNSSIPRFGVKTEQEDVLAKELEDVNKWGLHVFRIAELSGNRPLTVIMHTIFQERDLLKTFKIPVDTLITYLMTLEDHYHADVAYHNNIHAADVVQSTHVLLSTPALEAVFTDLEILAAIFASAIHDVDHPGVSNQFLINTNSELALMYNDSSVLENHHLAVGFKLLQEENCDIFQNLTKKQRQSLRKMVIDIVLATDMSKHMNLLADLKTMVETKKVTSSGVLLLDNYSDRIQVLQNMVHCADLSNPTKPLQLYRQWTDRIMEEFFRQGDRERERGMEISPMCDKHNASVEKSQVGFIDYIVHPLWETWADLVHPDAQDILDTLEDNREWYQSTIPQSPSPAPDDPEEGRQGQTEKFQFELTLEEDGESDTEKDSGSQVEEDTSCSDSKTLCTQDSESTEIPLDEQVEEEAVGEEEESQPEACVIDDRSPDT

[25] = Cmax in mouse blood at 50 mg/kg, po; type: ADME, organism-based; design: dose 50 mg/kg, route oral
[26] = tested on: Mus musculus; assay: Toxicity in mouse at 50 mg/kg, po; type: organism-based; details: in vivo
[27] = Drug uptake in mouse brain at 50 mg/kg, po after 2 hrs; type: ADME, organism-based; details: read-out: Drug uptake
[28] = tested on: Mus musculus; assay: as §3; type: ADME, organism-based; details: in vivo, 24 h

| SMILES | EC50 [1] [µM] | Efficacy [2] [%] | EC50 [3] [µM] | Efficacy [4] [%] | logD at 0.5 h [5] | EC50 [6] [µM] | Efficacy [7] [%] | also measured |
| --- | --- | --- | --- | --- | --- | --- | --- | --- |
| Cc1ccc(-n2nc(C)c3cnc(-c4ccc([C@H]5C[C@@H]5C(=O)O)cc4)cc32)cc1 | 0.9 | 76 | > 100 | 12 | 2.6 | 0.64 | 99 | – |
| Cc1ccc(-n2nc(C)c3ccc(-c4ccc([C@H]5C[C@@H]5C(=O)O)cc4)cc32)cc1 | – | 100 | – | 1 | – | 0.51 | 91 | fraction unbound at 24 h [8]: 0.0049; clearance [9]: 9.6 mL/min/kg; Vd [10]: 1.2 L/kg; Cmax [11]: 7.9 µM; bioavailability [12]: 136%; Kp at 2 h [13]: 0.82; Kp uu at 2 h ([14]; brain): 0.22; Activity [15]: inactive; Kp uu at 1.5 h [16]: 0.27 |
| O=C(O)CCc1ccc(-c2cc(F)c3cnn(-c4ccccn4)c3c2)cc1 | 0.47 | 100 | 2.6 | 126 | 2.8 | – | – | – |
| Cc1nn(-c2ccccn2)c2cc(-c3ccc(CCC(=O)O)cc3C#N)ccc12 | 2.4 | 80 | 6.1 | 47 | 2.2 | – | – | – |
| CCc1nn(-c2ccccn2)c2cc(-c3ccc(CCC(=O)O)cc3)ccc12 | 0.76 | 75 | 1.1 | 93 | 3.3 | – | – | – |
| N#Cc1cc(-c2ccc(CCC(=O)O)cc2)cc2c1cnn2-c1ccccn1 | 2 | 78 | 19 | 113 | 2.2 | – | – | – |
| COc1nn(-c2ccccn2)c2cc(-c3ccc([C@H]4C[C@@H]4C(=O)O)cc3)ccc12 | 0.47 | 102 | > 100 | 1 | 3.8 | 0.41 | 99 | Activity [17]: Non-Toxic; concentration at 2 h [18]: 126 µM; Activity [19]: Toxic; concentration at 1 h [20]: 284 µM; concentration at 1 h [21]: 207 µM; fraction unbound at 24 h [8]: 0.0048; clearance [9]: 9.3 mL/min/kg; Vd [10]: 1.5 L/kg; Cmax [11]: 5.4 µM; bioavailability [12]: 126%; Kp at 2 h [13]: 2.3; Kp uu at 2 h ([14]; brain/blood): 0.86; Papp A→B [22]: 31 ×10⁻⁶ cm/s; efflux ratio at 10 µM [23]: 2; IC50 [24]: 1.6 µM |
| Cc1nn(-c2ccccn2)c2cc(-c3ccc(CCC(=O)O)cc3)ncc12 | 2.6 | 78 | 9.2 | 86 | 1.6 | – | – | – |
| COc1nn(-c2ccccn2)c2cc(-c3ccc([C@H]4C[C@@H]4C(=O)O)cc3)cc(F)c12 | 0.51 | 93 | > 100 | 19 | 3.8 | 0.62 | 103 | Cmax [25]: 97 µM; Activity [17]: Toxic; Activity [26]: Non-Toxic; concentration at 2 h [27]: 147 µM; fraction unbound at 24 h [8]: 0.0053; clearance [9]: 5.2 mL/min/kg; Vd [10]: 1 L/kg; Cmax [11]: 8.2 µM; F [28]: 159%; Kp at 2 h [13]: 2; Kp uu at 2 h ([14]; brain/blood): 0.45; Papp A→B [22]: 29 ×10⁻⁶ cm/s; efflux ratio at 10 µM [23]: 0.59 |
| N#Cc1nn(-c2ccccn2)c2cc(-c3ccc(CCC(=O)O)cc3)ccc12 | 4.8 | 87 | 2 | 124 | 3 | – | – | – |
| O=C(O)CCc1ccc(-c2ccc3cnn(-c4ccccn4)c3c2)cc1 | 0.99 | 114 | 4.5 | 106 | 2.4 | – | – | – |
| Cc1nn(-c2ccccn2)c2cc(-c3ccc(CCC(=O)O)cc3F)ccc12 | 0.6 | 113 | 1.5 | 105 | 2.9 | – | – | – |
| Cc1cc(-c2ccc(CCC(=O)O)cc2)cc2c1cnn2-c1ccccn1 | 4.6 | 70 | 2.6 | 82 | 2.6 | – | – | – |
| COc1nn(-c2ccc(C)cc2)c2cc(-c3ccc([C@H]4C[C@@H]4C(=O)O)cc3)cc(F)c12 | 0.078 | 115 | > 100 | 11 | > 4.2 | 0.017 | 176 | fraction unbound at 24 h [8]: 0.0011; clearance [9]: 0.4 mL/min/kg; Vd [10]: 0.7 L/kg; Cmax [11]: 5 µM; bioavailability [12]: 19%; Kp at 2 h [13]: 0.44 |
| Cc1ccc(-n2nc(C)c3c(F)cc(-c4ccc([C@H]5C[C@@H]5C(=O)O)cc4)cc32)cc1 | 0.52 | 88 | > 100 | 14 | 4.2 | 0.54 | 112 | – |
